# Measurements from different studies.
# Lines come from different studies, so protocols differ.
# Target: G protein-coupled receptor kinase 6 (GRK6, Homo sapiens, UniProt P43250)
Structure (SMILES),read-out,action,technique,tested at,endpoint,value
O=C1NC(=O)c2cc(Nc3ccc(F)cc3)c(Nc3ccc(F)cc3)cc21,cell-free assay,,,0.5 µM,remaining signal,98.7%
CCN(CC)CCNC(=O)c1c(C)[nH]c(/C=C2\C(=O)Nc3ccc(F)cc32)c1C,enzyme activity,inhibitor,,10 µM,inhibition,73%
Cc1cnc(NC2CCOCC2)nc1-n1cnc(C(=O)NC(CN)c2cc(F)cc(Cl)c2)c1 (stereo not drawn),enzyme activity,inhibitor,radiometric,1 µM,remaining activity,81%
Cc1ccc(Nc2nccc(N(C)c3ccc4c(C)n(C)nc4c3)n2)cc1S(N)(=O)=O,enzyme activity,inhibitor,,10 µM,inhibition,2%
Cc1cc(NC(=O)c2cccc3cc(-c4cccc5[nH]nc(N)c45)ccc23)ccc1F,enzyme activity,inhibitor,,0.1 µM,activity vs control,93%
O=C(Nc1cnn(-c2csc(C(=O)NC3COC3)c2)c1)Nc1ccccc1Cl,enzyme activity,inhibitor,,5 µM,remaining activity,97.9%
COc1cc2ncnc(Nc3ccc(Oc4ccccc4)cc3C)c2cc1OC,enzyme activity,inhibitor,,1 µM,inhibition,0%
CC(C)(C)c1nc(-c2cccc(NS(=O)(=O)c3c(F)cccc3F)c2F)c(-c2ccnc(N)n2)s1,enzyme activity,inhibitor,radiometric,1 µM,remaining activity,79%
CNC(=O)c1cc(Oc2ccc(NC(=O)Nc3ccc(Cl)c(C(F)(F)F)c3)cc2)ccn1,enzyme activity,inhibitor,,0.3 µM,inhibition,2%
CN1CC(Oc2cnc(C#N)cc2-c2ccn3nc(NC(=O)C4CC4)cc3c2)C1,enzyme activity,inhibitor,,1 µM,inhibition,9%
N#CCCc1ccc2c(c1)-c1[nH]c3ccc([N+](=O)[O-])cc3c1CC(=O)N2,cell-free assay,,,0.5 µM,remaining signal,91.5%
Cc1ccc(C(=O)NCc2ccsc2)cc1C#Cc1cn(C(C)C)c2ncnc(N)c12,enzyme activity,inhibitor,,1 µM,activity vs control,109%
